# Screens deposited in PubChem BioAssay by The Scripps Research Institute Molecular Screening Center.
# TCR-CD3 inh: inhibitors of human TCR-CD3 interaction, primary screen, biochemical, fluorescence, TAMRA-labeled TCR probe; T-cell receptor (TCR); inhibition, % at 9.4 µM; 360,000 compounds, 0.37% hits; AID 651800, 2012; in the data active = inhibition above about 19%;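 note: recombinant mutant TCR 2C K166C tagged with TAMRA read by polarization; 0% = receptor in buffer alone and 100% = receptor with positive control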
# Tn6 DDE FP: inhibitors of Tn6 peptide binding to fibrin DD(E), primary screen, biochemical, fluorescence polarization, human fibrin, Tn6 probe | AID 720509, 2013 | Fibrin DD(E) TRITC-Tn6 fluorescence polarization displacement | inhibition, % at 8.3 µM | Fibrinogen beta chain (Homo sapiens), P02675 | 370,000 compounds, 0.21% hits;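 active = inhibition above a per-campaign cutoff: mean of compounds within control limits plus 3 SD, cut at about 15% in these data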;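 note: 0% = median of all compound wells on the plate and 100% = blocking peptide control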
# HTRA1 inh: HTRA1 serine protease inhibitors, primary screen, biochemical, fluorescence polarization, HTS; recombinant HTRA1, FP-rhodamine activity-based probe; inhibition, % at 5.96 µM; Q92743; 340,000 compounds, 0.5% hits; AID 504803, 2011; in the data active = inhibition above about 36%;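 note: 0% = enzyme with DMSO and 100% = wells lacking enzyme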
# Target sequence (Q92743 whole entry, looked up): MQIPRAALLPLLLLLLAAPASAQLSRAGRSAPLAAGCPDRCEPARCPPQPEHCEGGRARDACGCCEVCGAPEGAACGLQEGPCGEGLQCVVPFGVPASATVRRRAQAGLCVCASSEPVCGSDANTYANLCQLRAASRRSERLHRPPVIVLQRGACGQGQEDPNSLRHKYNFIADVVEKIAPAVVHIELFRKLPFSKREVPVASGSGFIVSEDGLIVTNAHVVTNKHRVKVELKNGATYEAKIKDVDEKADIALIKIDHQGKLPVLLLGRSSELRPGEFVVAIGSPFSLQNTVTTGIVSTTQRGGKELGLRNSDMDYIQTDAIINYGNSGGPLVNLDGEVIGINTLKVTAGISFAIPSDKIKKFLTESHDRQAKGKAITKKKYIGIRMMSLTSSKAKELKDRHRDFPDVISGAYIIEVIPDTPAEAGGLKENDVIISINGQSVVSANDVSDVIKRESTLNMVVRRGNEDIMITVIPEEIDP
# ABHD4 inh: ABHD4 inhibitors, primary screen, biochemical, fluorescence polarization, mouse; inhibition, % at 8.92 µM; purified mABHD4, FP-Rh probe fluorescence polarization; AID 720543, 2013; 370,000 compounds, 0.54% hits;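 active = inhibition exceeding the mean over every tested compound plus 3 SD, cut at about 30% in these data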;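 note: 0% = plate median of compound wells and 100% = S159A mutant with DMSO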
#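 Assay system: mABHD4 protein; medium: HEPES pH 7.0, NaCl, Pluronic buffer; dosing: 8.92 µM, single dose; schedule: 45 min + 60 min at 25 °C; signal: FP readout, ex 525 nm / em 598 nm; read-out: normalized percent inhibition of probe labeling; repeats: single replicate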
# SIAE primary: human SIAE inhibitors, primary screen, biochemical, fluorescence polarization, FP-Rh probe, 1536-well HTS. Sialate O-acetylesterase (Homo sapiens), Q9HAT2. SIAE FP-Rh probe binding. inhibition, % at 9.66 µM. 370,000 compounds, 0.69% hits. AID 1053197, 2014;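 active = inhibition above a cutoff: mean of compounds within the control limits plus 3 SD of those, cut at about 17% in these data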;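 note: 0% = plate median of compound wells and 100% = probe without SIAE protein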
# Tn7 DDE FP: inhibitors of Tn7 peptide binding to fibrin DD(E), primary screen, biochemical, fluorescence polarization, human fibrin, Tn7 probe; Fibrinogen beta chain (Homo sapiens), P02675; FP displacement of FITC-Tn7 peptide from fibrin DD(E); 0% = median of compound wells per plate; inhibition, % at 8.3 µM; 370,000 compounds, 0.13% hits; AID 720508, 2013;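 active = inhibition above the mean of compounds falling within the control limits plus 3 SD of them, cut at about 14% in these data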;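 note: 0% = plate median of compound wells and 100% = 10 µM Aha-Tn7 peptide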
#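 Assay system: Human clot-derived fibrin DD(E) complex | Buffer or medium: Tris/NaCl/CaCl2 buffer, pH 7.8 | Repeats: One replicate per compound | Benchmarks: Aha-Tn7 high control | Measure: % inhibition scaled between sample-field median and high-control FP | Schedule: 10 min plus 3 h, room temperature | Signal: Fluorescence polarization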
# SIAE confirm: human SIAE inhibitors, retest, confirmation, biochemical, fluorescence polarization, FP-Rh probe, triplicate. shares compounds with SIAE primary. SIAE FP-Rh activity-based probe. inhibition, % at 9.66 µM. 2,300 compounds, 13% hits. AID 1117263, 2014;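 active = mean inhibition of the replicates above the hit cutoff set in the primary screen, cut at about 17% in these data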;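 note: 0% = SIAE with DMSO and probe and 100% = probe without SIAE; inhibitors lower polarization as more probe stays unbound to SIAE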
# * hit, by the source's call; / = no result given. Only some compounds are listed: those with a hit (about 1.8% of all), similar ones and a draw of the others.
SMILES,TCR-CD3 inh,Tn6 DDE FP,HTRA1 inh,ABHD4 inh,SIAE primary,Tn7 DDE FP,SIAE confirm
c1ccc2c3c(c(CN4CCCCC4)cc2c1)COC3,9.5,3.2,/,-3.3,-1.9,3.1,/
COC(=O)[C@H]1C[C@@]2(C)c3ccccc3N(C(=O)OC(C)(C)C)[C@H]2N1C(=O)OC(C)(C)C,/,13.9,/,-4.2,-0.5,-3.8,/
CC(=O)c1ccc(O)c(CC=C(C)C)c1,5.2,10.7,-0.6,-0.7,1.3,2.5,/
O=C(NCCC1=CCCCC1)C1CCN(S(=O)(=O)c2ccccc2[N+](=O)[O-])CC1,/,1.3,/,-4.7,-7.5,-5.9,/
COc1ccc(NC(=O)Nc2cc(F)ccc2C)cc1,8.6,-1.5,2.4,-2.7,19.7*,2.4,-1.2
COc1ccc(CCNc2ncnc3c2[nH]c2cc(OC)c(OC)cc23)cc1OC,-8.7,-17.9,8.7,13.0,19.3*,2.4,25.6*
O=C(CN1C(=O)NC2(CCCCCCC2)C1=O)NCc1ccccc1Cl,0.2,-0.6,2.3,-3.1,1.3,-3.4,/
C/C(=N\N=c1/sc2ccccc2n1C)c1ccc(N2CCOCC2)cc1,-1.0,2.0,7.3,5.9,18.7*,-4.7,6.2
CCNC(=O)/C(C#N)=C/c1c(N2CCCCCC2)nc2c(C)cccn2c1=O,8.0,-0.2,2.8,1.4,1.4,5.0,/
CC(=O)c1ccc2c(c1)C1C=CCC1C(C(=O)O)N2 (stereo not drawn),49.2*,-7.5,/,70.0*,34.1*,-10.1,8.5
COCCNC(=O)c1oc2ccc3c(c2c1C)C(O)CC(C)(C)O3 (stereo not drawn),3.8,3.4,4.3,-1.7,-6.4,-1.2,/
O=C(Nc1ccccc1C(F)(F)F)O[C@@H]1CC[C@@]23CCCN2C(=O)CCC[C@H]3C1,/,2.7,/,2.9,0.2,-0.2,/
O=c1[nH]c2cc(Cl)cc([N+](=O)[O-])c2c2ccc(Cl)cc12,5.1,6.3,-5.9,6.9,-2.7,-2.5,/
Cc1[nH]c2ccccc2c1/C=N/NC(=O)C1CC1(c1ccccc1)c1ccccc1 (stereo not drawn),-5.6,-15.4,-0.1,-2.2,27.0*,-8.9,2.2
COc1ccc(OC)c(-c2nnc(SCC(=O)N3CCCC3)o2)c1,-7.5,-6.9,-3.6,2.3,15.8,-0.2,/
COc1ccc(-n2nc3ccc(N)cc3n2)cc1Cl,3.4,-7.0,-0.4,-18.5,72.1*,3.0,-0.2
CCCCN1CNC(=S)N(c2ccc(C(=O)OCC)cc2)C1,-3.2,-0.2,-0.1,-3.7,18.4*,7.2,-2.6
CC(C)=CCc1cc(-c2oc3cc(O)cc(O)c3c(=O)c2O)ccc1O,10.5,-14.9,11.5,14.9,22.6*,-6.5,1.3
CC(=O)N1CCN(C2c3cccc4cccc(c34)C2NS(=O)(=O)c2ccccc2)CC1 (stereo not drawn),-1.6,1.9,3.3,-3.6,24.4*,4.3,-2.5
O=c1oc2cc(O)ccc2cc1S(=O)(=O)c1ccccc1,-11.9,-0.5,-4.0,-7.2,1.8,-4.3,/
Cc1c(C(=O)O)cccc1[N+](=O)[O-],-1.2,4.1,6.7,-5.9,3.2,-10.1,/
CC(=O)Nc1cc2nc3ccccc3oc-2cc1=O,12.2,5.2,/,2.8,2.0,2.4,/
CC(C)c1ccc(NC(=O)/C(C#N)=C/c2ccncc2)cc1,-3.9,-1.3,-5.4,3.0,18.1*,7.0,1.4
Cc1ccc(S(=O)(=O)Nc2ccc3c(c2)nc(CCN2CCN(c4ccccn4)CC2)n3C)cc1,7.0,-2.5,1.7,-0.2,18.5*,-2.8,-0.8
CCn1nc(NS(=O)(=O)c2ccc(NC(C)=O)cc2)c2cc3cccc(C)c3nc21,3.2,-6.3,5.6,7.7,18.4*,-0.9,-3.4
SMILES,TCR-CD3 inh,Tn6 DDE FP,HTRA1 inh,ABHD4 inh,SIAE primary,Tn7 DDE FP,SIAE confirm
CN(C)c1ccc(N=Nc2ccccc2C(=O)OCC(=O)NC2CCCC2)cc1,1.8,2.2,23.0,17.8,5.7,1.3,/
COc1ccc(NS(=O)(=O)c2cccs2)cc1S(=O)(=O)N1CCCCC1,-5.2,-5.7,3.5,1.3,19.4*,5.5,-0.2
COc1cc(NC(=O)CSc2ccccc2)c(C(=O)O)cc1OC,11.4,10.4,0.7,-1.2,1.6,-4.5,/
CN(C(=O)c1ccc(N2CCOCC2)c([N+](=O)[O-])c1)C1CCCCC1,1.0,-2.3,8.1,2.0,17.1*,0.3,2.1
Nc1ccc(NC(=S)Nc2ccccc2)cc1,9.9,-2.1,18.4,12.0,17.2*,4.6,2.9
CC(=O)c1cc(-c2ccccc2)n(CC(=O)NCc2ccc(F)cc2)c1C,/,-2.5,/,1.9,-1.5,5.6,/
CCn1c(SCC(=O)Nc2ccccc2)nc2ccccc2c1=O,2.3,3.0,-7.2,-0.5,17.2*,-2.1,3.9
COc1ccc(C(=O)C(=O)N2CCN(C(=O)c3ccccc3C(F)(F)F)CC2)cc1OC,0.6,-1.1,/,-0.1,21.6*,2.7,0.1
CCN(C(=O)[C@@H](C)[C@@H](O)c1ccc(Cl)cc1)c1ccccc1,/,-0.5,/,-5.0,-0.1,3.5,/
O=C(NCc1ccc(F)cc1)C1CCCN1C(=O)Nc1ccc(Cl)cc1 (stereo not drawn),4.3,10.0,4.1,-4.3,17.2*,-4.0,-0.5
O=C(OC12CCCN(C1)/C(=C/c1cccc(Cl)c1)C2)C1CCCC1 (stereo not drawn),/,0.6,/,0.9,-0.1,1.4,/
CC1CCC2(CC1)CCN(CCCOC(=O)Nc1cccc(C(F)(F)F)c1)C2=O (stereo not drawn),/,-0.1,/,5.9,-3.0,3.3,/
O=C(CN1CCCC1)N1c2ccccc2C=Cc2ccccc21,-5.2,-3.3,2.0,3.0,2.3,5.7,/
CS(=O)(=O)N1CCC(c2noc(-c3ccc(C(F)(F)F)cc3)n2)CC1,-1.2,-10.7,-3.6,-2.0,27.5*,-0.5,-0.6
